The subject of this test is RTKs (EGFR, Met, IGF-1Rβ) in PANC-1 and EC46 cells. Put plainly: Immunoblot analysis of receptor tyrosine kinases. The class given is cell-based, human. To be noted: 24 h. Summed up:
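PANC-1 and EC46 cells were seeded at 200,000/well and attached overnight. Medium was renewed with the test compound or EtOH control added. Whole-cell lysates were taken at 24 h in phosphatase-safe buffer and protein was quantified by BCA. Equal protein was resolved on 4–12% SDS-PAGE and transferred to PVDF. Blots were probed for EGFR, Met, IGF-1Rβ and β-actin, with chemiluminescent detection.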
For orientation: In western blotting, separated proteins are transferred to a membrane and probed.

For the compound `CC[C@H](C)[C@@H]1C(=O)N2CCC[C@@H]2C(=O)O[C@H](C(C)(C)C)C[C@@H](C)C[C@@H](O)C(C)(C)C2=N[C@H](CCC(=O)N[C@@H](Cc3ccc(OC)cc3)C(=O)N(C)[C@@H](C)C(=O)N1C)CS2` [Apra S10, apratoxin S10], the “effect on RTKs” value is listed as “potently downregulated various RTKs”.

(Values after PMC6360136 (Investigational new drugs, 2018).)
